Data as given in ChEMBL document CHEMBL4152228, “Structural-based design, synthesis, and antitumor activity of novel alloxazine analogues with potential selective kinase inhibition” (Eur J Med Chem, 2018).

What was measured:
MCF7 [1] = experiment: Ratio of increase in late apoptotic cells to early apoptotic cells in human MCF7 cells at 10 uM after 72 hrs by annexin V-FITC/propidium iodide staining-based flow cytometric method; assay type: functional
MCF7 [2] = experiment: Induction of apoptosis in human MCF7 cells assessed as late apoptotic cells at 5 uM after 72 hrs by annexin V-FITC/propidium iodide staining-based flow cytometric method (reference value: 2.6%); assay type: functional
MCF7 [3] = experiment: Induction of apoptosis in human MCF7 cells assessed as early apoptotic cells at 5 uM after 72 hrs by annexin V-FITC/propidium iodide staining-based flow cytometric method (reference value: 9%); assay type: functional
[4] = Antiproliferative activity against human WM793B cells after 72 hrs by MTT assay; assay type: functional, cell-based
Method in brief: (§1)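 MTT viability assay. Cells grown in RPMI-1640 with 10% heat-inactivated FBS, L-glutamine and 1% penicillin/streptomycin, used within 20 passages. Seeded at 5×10^3 cells/well, left overnight at 37 °C, then exposed to final concentrations of 0.005–50 µM (0.1% DMSO) for up to 72 h. MTT added for 3 h, formazan dissolved in DMSO, absorbance read at 550 nm. IC50 derived relative to untreated controls.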

MCF7 [5] = experiment: Induction of apoptosis in human MCF7 cells assessed as early apoptotic cells at 10 uM after 72 hrs by annexin V-FITC/propidium iodide staining-based flow cytometric method (reference value: 9%); assay type: functional
A2780 = experiment: Antiproliferative activity against human A2780 cells after 72 hrs by MTT assay; assay type: functional, cell-based; conditions: A2780, 72 h; method in brief: as §1
MCF7 [6] = experiment: Induction of apoptosis in human MCF7 cells assessed as viable cells at 10 uM after 72 hrs by annexin V-FITC/propidium iodide staining-based flow cytometric method (reference value: 76%); assay type: functional; conditions: MCF7, 72 h, read-out: Activity
MCF7 [7] = experiment: Induction of apoptosis in human MCF7 cells assessed as early apoptotic cells at 1 uM after 72 hrs by annexin V-FITC/propidium iodide staining-based flow cytometric method (reference value: 9%); assay type: functional
MCF7 [8] = experiment: Antiproliferative activity against human MCF7 cells after 72 hrs by MTT assay; assay type: functional, cell-based; conditions: MCF7, 72 h; method in brief: as §1
MCF7 [9] = experiment: Induction of apoptosis in human MCF7 cells assessed as increase of early apoptotic cells after 72 hrs by annexin V-FITC/propidium iodide staining-based flow cytometric method; assay type: functional, cell-based
Method in brief: (§2)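 MCF-7 cells treated 72 h at final 1, 5, 10 µM, then annexin V-FITC/PI stained in pH 7.4 HEPES binding buffer and analysed by flow cytometry. Early or late apoptotic cell fraction expressed as percent change versus vehicle control: (sample − control)/control × 100. Triplicates.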

MCF7 [10] = experiment: Induction of apoptosis in human MCF7 cells assessed as necrotic cells at 1 uM after 72 hrs by annexin V-FITC/propidium iodide staining-based flow cytometric method (reference value: 12.6%); assay type: functional
HCT-116 = experiment: Antiproliferative activity against human HCT116 cells after 72 hrs by MTT assay; assay type: functional, cell-based; conditions: HCT-116, 72 h; method in brief: as §1
MCF7 [11] = experiment: Induction of apoptosis in human MCF7 cells assessed as necrotic cells at 5 uM after 72 hrs by annexin V-FITC/propidium iodide staining-based flow cytometric method (reference value: 12.6%); assay type: functional
MCF7 [12] = experiment: Induction of apoptosis in human MCF7 cells assessed as viable cells at 1 uM after 72 hrs by annexin V-FITC/propidium iodide staining-based flow cytometric method (reference value: 76%); assay type: functional; conditions: MCF7, 72 h, read-out: Activity
MCF7 [13] = experiment: Induction of apoptosis in human MCF7 cells assessed as viable cells at 5 uM after 72 hrs by annexin V-FITC/propidium iodide staining-based flow cytometric method (reference value: 76%); assay type: functional; conditions: MCF7, 72 h, read-out: Activity
MCF7 [14] = experiment: Induction of apoptosis in human MCF7 cells assessed as late apoptotic cells at 10 uM after 72 hrs by annexin V-FITC/propidium iodide staining-based flow cytometric method (reference value: 2.6%); assay type: functional
MCF7 [15] = experiment: Induction of apoptosis in human MCF7 cells assessed as increase of early apoptotic cells at 1 to 10 uM after 72 hrs by annexin V-FITC/propidium iodide staining-based flow cytometric method relative to control; assay type: functional; method in brief: as §2
MCF7 [16] = experiment: Induction of apoptosis in human MCF7 cells assessed as late apoptotic cells at 1 uM after 72 hrs by annexin V-FITC/propidium iodide staining-based flow cytometric method (reference value: 2.6%); assay type: functional
MCF7 [17] = experiment: Induction of apoptosis in human MCF7 cells assessed as necrotic cells at 10 uM after 72 hrs by annexin V-FITC/propidium iodide staining-based flow cytometric method (reference value: 12.6%); assay type: functional
K562 = experiment: Antiproliferative activity against human K562 cells after 72 hrs by MTT assay; assay type: functional, cell-based; conditions: K562, 72 h
[18] = biological target: Mast/stem cell growth factor receptor Kit (Homo sapiens) (UniProt P10721); experiment: Inhibition of c-KIT (unknown origin) at 10 uM by [33P]-ATP radiometric assay
Method in brief: (§3)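 Radiometric kinase profiling: purified recombinant kinase (~10–50 nM final) with substrate, assay buffer and compound at 10 µM (control 10% DMSO). Started with 33P-ATP (50 µM stock, 0.8 µCi), run 30 min at ambient temperature, then spotted onto P81 phosphocellulose and washed in 1% phosphoric acid.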

[19] = biological target: Receptor tyrosine-protein kinase erbB-2 (Homo sapiens) (UniProt P04626); experiment: Inhibition of HER2 (unknown origin) at 10 uM by [33P]-ATP radiometric assay
Method in brief: as §3, with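 “acid. Scintillation counted, no-substrate blank subtracted, single measurement, result given as % change versus control.” for “acid.”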

[20] = biological target: Calcium/calmodulin-dependent protein kinase type 1 (Homo sapiens) (UniProt Q14012); experiment: Inhibition of CAMK1 (unknown origin) at 10 uM by [33P]-ATP radiometric assay
Method in brief: as §3, with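 “acid. Scintillation counted, no-substrate blank subtracted, single measurement, result given as % change versus control.” for “acid.”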

[21] = biological target: Hepatocyte growth factor receptor (Homo sapiens) (UniProt P08581); experiment: Inhibition of MET (unknown origin) at 10 uM by [33P]-ATP radiometric assay
Method in brief: as §3, with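 “acid. Scintillation counted, no-substrate blank subtracted, single measurement, result given as % change versus control.” for “acid.”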

[22] = biological target: Mitogen-activated protein kinase 8 (Homo sapiens) (UniProt P45983); experiment: Inhibition of JNK1 (unknown origin) at 10 uM by [33P]-ATP radiometric assay
Method in brief: as §3, with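 “acid. Scintillation counted, no-substrate blank subtracted, single measurement, result given as % change versus control.” for “acid.”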

[23] = biological target: Cyclin-dependent kinase 16 (Homo sapiens) (UniProt Q00536); experiment: Inhibition of CDK16 (unknown origin) at 10 uM by [33P]-ATP radiometric assay
Method in brief: as §3, with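 “acid. Scintillation counted, no-substrate blank subtracted, single measurement, result given as % change versus control.” for “acid.”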

[24] = biological target: Cyclin-dependent kinase 1/Cyclin A1 (Homo sapiens) (UniProt P06493+P78396); experiment: Inhibition of CDK1/cyclin A1 (unknown origin) at 10 uM by [33P]-ATP radiometric assay; assay type: protein-complex assay
Method in brief: as §3, with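 “acid. Scintillation counted, no-substrate blank subtracted, single measurement, result given as % change versus control.” for “acid.”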

[25] = biological target: Fibroblast growth factor receptor 1 (Homo sapiens) (UniProt P11362); experiment: Inhibition of FGFR1 (unknown origin) at 10 uM by [33P]-ATP radiometric assay
Method in brief: as §3, with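 “acid. Scintillation counted, no-substrate blank subtracted, single measurement, result given as % change versus control.” for “acid.”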

[26] = biological target: Casein kinase I isoform alpha (Homo sapiens) (UniProt P48729); experiment: Inhibition of CK1alpha1 (unknown origin) at 10 uM by [33P]-ATP radiometric assay
Method in brief: as §3, with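 “acid. Scintillation counted, no-substrate blank subtracted, single measurement, result given as % change versus control.” for “acid.”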

[27] = biological target: Calcium/calmodulin-dependent protein kinase type II subunit alpha (Homo sapiens) (UniProt Q9UQM7); experiment: Inhibition of CAMK2-alpha (unknown origin) at 10 uM by [33P]-ATP radiometric assay
Method in brief: as §3, with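 “acid. Scintillation counted, no-substrate blank subtracted, single measurement, result given as % change versus control.” for “acid.”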

[28] = biological target: Mitogen-activated protein kinase 3 (Homo sapiens) (UniProt P27361); experiment: Inhibition of ERK1 (unknown origin) at 10 uM by [33P]-ATP radiometric assay
Method in brief: as §3, with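 “acid. Scintillation counted, no-substrate blank subtracted, single measurement, result given as % change versus control.” for “acid.”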

[29] = biological target: Protein kinase C beta type (Homo sapiens) (UniProt P05771); experiment: Inhibition of PCK-beta2 (unknown origin) at 10 uM by [33P]-ATP radiometric assay
Method in brief: as §3, with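 “acid. Scintillation counted, no-substrate blank subtracted, single measurement, result given as % change versus control.” for “acid.”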

[30] = biological target: Epidermal growth factor receptor (Homo sapiens) (UniProt P00533); experiment: Inhibition of EGFR (unknown origin) at 10 uM by [33P]-ATP radiometric assay
Method in brief: as §3, with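 “acid. Scintillation counted, no-substrate blank subtracted, single measurement, result given as % change versus control.” for “acid.”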

MCF7 [31] = experiment: Induction of apoptosis in human MCF7 cells assessed as increase of early apoptotic cells at 1 uM after 72 hrs by annexin V-FITC/propidium iodide staining-based flow cytometric method relative to control; assay type: functional
MCF7 [32] = experiment: Induction of apoptosis in human MCF7 cells assessed as increase of late apoptotic cells at 10 uM after 72 hrs by annexin V-FITC/propidium iodide staining-based flow cytometric method relative to control; assay type: functional; method in brief: as §2

Chain of Mitogen-activated protein kinase 3 (Homo sapiens) (P27361 whole entry): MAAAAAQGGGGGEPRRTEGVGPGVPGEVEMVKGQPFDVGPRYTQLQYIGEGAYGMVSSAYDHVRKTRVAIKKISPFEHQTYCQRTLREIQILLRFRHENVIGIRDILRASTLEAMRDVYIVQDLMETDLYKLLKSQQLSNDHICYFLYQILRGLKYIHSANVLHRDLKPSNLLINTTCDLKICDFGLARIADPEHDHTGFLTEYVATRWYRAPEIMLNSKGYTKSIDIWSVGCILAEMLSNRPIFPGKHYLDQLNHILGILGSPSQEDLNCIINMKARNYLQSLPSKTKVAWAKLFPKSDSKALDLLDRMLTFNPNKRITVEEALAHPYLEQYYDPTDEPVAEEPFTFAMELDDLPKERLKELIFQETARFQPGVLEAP
Chain of Cyclin-dependent kinase 16 (Homo sapiens) (Q00536 whole entry): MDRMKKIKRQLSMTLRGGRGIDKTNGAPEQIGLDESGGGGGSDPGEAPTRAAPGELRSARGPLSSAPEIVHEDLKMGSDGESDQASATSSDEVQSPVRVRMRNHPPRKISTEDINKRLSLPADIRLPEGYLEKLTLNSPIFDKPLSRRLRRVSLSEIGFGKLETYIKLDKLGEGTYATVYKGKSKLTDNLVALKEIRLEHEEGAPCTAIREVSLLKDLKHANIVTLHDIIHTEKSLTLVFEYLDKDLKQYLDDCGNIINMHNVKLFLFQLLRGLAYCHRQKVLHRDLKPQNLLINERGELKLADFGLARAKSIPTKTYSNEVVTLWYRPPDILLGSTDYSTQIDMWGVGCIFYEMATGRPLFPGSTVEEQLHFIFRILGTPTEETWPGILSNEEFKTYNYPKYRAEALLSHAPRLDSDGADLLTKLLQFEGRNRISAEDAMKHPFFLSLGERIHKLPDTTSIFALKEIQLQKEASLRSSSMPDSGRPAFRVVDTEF
Chain of Cyclin-dependent kinase 1/Cyclin A1 (Homo sapiens) (P06493 whole entry, looked up): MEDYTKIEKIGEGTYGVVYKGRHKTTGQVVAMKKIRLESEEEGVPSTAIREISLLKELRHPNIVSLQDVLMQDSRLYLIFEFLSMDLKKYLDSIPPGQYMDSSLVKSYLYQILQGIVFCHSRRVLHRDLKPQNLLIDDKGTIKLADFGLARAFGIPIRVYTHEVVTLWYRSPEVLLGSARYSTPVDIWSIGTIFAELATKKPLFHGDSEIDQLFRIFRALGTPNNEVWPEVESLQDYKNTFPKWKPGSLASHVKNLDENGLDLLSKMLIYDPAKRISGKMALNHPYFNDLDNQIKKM
Chain of Cyclin-dependent kinase 1/Cyclin A1 (Homo sapiens) (P78396 whole entry, looked up): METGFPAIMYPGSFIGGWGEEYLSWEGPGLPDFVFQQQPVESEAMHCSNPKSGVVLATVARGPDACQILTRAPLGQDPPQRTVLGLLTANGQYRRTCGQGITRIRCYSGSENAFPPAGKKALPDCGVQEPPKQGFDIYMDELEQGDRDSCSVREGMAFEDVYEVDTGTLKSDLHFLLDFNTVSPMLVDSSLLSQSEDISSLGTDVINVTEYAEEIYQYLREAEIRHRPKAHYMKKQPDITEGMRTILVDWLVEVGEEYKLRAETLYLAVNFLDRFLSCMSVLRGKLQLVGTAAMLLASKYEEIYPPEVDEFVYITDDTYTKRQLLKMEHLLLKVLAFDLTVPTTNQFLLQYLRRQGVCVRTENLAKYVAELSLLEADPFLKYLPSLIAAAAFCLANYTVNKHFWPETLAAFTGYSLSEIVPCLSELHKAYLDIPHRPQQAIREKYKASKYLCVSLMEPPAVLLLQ
Chain of Epidermal growth factor receptor (Homo sapiens) (P00533 whole entry): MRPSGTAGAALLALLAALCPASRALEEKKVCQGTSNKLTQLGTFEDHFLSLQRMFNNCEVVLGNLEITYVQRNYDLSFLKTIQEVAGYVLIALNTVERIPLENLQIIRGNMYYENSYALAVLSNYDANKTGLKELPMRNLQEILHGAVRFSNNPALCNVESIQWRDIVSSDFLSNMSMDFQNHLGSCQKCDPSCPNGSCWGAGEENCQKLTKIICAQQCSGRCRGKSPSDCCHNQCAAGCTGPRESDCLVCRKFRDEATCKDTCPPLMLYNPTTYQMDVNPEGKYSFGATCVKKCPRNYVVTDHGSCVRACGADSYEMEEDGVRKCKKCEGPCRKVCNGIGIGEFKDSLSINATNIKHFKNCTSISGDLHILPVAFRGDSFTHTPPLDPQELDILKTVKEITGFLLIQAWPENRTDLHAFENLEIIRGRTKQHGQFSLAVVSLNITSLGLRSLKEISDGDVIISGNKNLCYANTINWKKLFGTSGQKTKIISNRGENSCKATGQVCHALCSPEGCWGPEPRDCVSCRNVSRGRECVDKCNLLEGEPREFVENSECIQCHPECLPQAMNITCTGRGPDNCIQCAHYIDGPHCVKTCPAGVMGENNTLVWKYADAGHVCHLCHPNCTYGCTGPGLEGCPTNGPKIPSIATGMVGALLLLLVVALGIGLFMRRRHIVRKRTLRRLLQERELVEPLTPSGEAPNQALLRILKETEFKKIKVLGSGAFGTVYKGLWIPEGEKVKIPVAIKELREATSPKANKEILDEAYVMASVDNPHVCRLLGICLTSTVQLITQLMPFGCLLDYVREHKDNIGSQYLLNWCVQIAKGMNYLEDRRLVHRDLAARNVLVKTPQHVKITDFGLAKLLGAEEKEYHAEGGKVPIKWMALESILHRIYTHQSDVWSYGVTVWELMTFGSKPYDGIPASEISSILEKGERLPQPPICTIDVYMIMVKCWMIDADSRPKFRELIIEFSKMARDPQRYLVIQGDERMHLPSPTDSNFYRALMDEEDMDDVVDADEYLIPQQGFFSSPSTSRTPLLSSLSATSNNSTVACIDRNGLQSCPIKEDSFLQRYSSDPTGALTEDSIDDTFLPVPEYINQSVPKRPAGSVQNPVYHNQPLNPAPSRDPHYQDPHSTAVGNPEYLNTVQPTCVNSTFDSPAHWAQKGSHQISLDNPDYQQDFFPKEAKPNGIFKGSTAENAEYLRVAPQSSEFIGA
Chain of Protein kinase C beta type (Homo sapiens) (P05771 2-671 limits assumed): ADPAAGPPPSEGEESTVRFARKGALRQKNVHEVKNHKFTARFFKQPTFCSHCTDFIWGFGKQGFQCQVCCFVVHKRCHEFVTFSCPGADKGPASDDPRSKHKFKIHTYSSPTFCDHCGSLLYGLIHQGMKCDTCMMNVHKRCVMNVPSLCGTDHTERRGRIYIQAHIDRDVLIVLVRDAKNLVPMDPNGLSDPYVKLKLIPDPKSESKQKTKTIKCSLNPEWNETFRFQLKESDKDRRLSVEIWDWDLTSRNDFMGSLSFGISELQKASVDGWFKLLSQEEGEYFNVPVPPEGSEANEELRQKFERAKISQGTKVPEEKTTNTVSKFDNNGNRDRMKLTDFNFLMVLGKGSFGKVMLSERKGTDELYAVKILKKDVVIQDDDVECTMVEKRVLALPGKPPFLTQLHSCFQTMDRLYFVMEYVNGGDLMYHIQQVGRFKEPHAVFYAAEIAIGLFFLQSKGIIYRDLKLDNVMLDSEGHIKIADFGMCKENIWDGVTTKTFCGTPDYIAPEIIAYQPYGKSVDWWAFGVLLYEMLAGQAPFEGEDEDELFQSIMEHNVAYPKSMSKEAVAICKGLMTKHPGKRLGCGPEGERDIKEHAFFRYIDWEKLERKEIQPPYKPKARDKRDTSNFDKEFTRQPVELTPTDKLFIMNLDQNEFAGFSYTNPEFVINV
Chain of Mitogen-activated protein kinase 8 (Homo sapiens) (P45983 whole entry): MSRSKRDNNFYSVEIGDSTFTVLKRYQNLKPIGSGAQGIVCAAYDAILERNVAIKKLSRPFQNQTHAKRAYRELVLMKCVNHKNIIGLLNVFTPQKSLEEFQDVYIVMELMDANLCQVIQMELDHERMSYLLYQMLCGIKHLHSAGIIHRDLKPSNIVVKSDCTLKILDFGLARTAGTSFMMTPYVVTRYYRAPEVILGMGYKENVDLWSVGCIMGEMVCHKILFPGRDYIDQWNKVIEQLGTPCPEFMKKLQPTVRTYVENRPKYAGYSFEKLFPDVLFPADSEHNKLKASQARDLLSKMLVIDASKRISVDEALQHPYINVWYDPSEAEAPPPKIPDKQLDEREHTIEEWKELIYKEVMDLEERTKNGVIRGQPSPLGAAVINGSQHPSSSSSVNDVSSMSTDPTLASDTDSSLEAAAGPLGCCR
Chain of Casein kinase I isoform alpha (Homo sapiens) (P48729 2-337 limits assumed): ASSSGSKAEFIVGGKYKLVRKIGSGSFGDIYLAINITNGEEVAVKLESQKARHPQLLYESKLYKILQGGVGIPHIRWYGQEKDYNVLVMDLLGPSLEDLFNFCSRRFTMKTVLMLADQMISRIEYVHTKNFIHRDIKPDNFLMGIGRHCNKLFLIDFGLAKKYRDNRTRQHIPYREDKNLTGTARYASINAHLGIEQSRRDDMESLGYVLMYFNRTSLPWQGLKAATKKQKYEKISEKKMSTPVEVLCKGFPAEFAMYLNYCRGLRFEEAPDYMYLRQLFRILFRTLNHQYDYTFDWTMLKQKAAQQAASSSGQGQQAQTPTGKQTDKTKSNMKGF
Chain of Calcium/calmodulin-dependent protein kinase type 1 (Homo sapiens) (Q14012 whole entry, looked up): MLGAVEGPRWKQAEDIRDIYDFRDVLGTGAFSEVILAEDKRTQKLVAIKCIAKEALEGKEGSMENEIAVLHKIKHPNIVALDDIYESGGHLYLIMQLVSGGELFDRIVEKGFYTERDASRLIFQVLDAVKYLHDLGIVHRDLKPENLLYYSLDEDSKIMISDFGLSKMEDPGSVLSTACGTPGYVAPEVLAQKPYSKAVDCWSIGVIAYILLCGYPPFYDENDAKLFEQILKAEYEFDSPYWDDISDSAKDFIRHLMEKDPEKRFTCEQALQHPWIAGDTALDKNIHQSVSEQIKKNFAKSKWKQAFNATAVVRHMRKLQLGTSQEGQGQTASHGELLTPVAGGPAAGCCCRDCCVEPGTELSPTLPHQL

IC50 (A2780) [µM] | IC50 (MCF7 [8]) [µM] | IC50 (HCT-116) [µM] | IC50 (K562) [µM] | SMILES | Activity (MCF7 [2]) [%] | Activity (MCF7 [3]) [%] | IC50 [4] [µM] | Activity (MCF7 [5]) [%] | viability at 10 µM (MCF7 [6]) [%] | Activity (MCF7 [7]) [%] | Activity (MCF7 [10]) [%] | Activity (MCF7 [11]) [%] | viability at 1 µM (MCF7 [12]) [%] | viability at 5 µM (MCF7 [13]) [%] | Activity (MCF7 [14]) [%] | Activity (MCF7 [16]) [%] | Activity (MCF7 [17]) [%] | also measured
0.19 | 0.2 | 0.31 | > 50 | O=c1[nH]c(NCc2ccc(CN3CCOCC3)cc2)nc2nc3ccc(Cl)cc3nc12 | 7.8 | 14 | 40.1 | 19.3 | 58 | 11.2 | 2.9 | 4 | 82.6 | 74.1 | 16.4 | 3.2 | 6.3 | Ratio (MCF7 [1]): 7; Activity (MCF7 [9]): Dose-dependent effect; fold change (FC) (MCF7 [15]): 2
10.1 | 11.6 | 13 | 9.97 | O=c1[nH]c(NCc2ccc(CN3CCCCC3)cc2)nc2nc3ccccc3cc12 |  |  | 39 |  |  |  |  |  |  |  |  |  |  | inhibition [18]: 32%; inhibition [19]: 33%; inhibition [20]: 5%; inhibition [21]: 0%; inhibition [22]: -7%; inhibition [23]: -5%; inhibition [24]: 18%; inhibition [25]: -4%; inhibition [26]: -6%; inhibition [27]: 1%; inhibition [28]: -1%; inhibition [29]: 4%; inhibition [30]: -3%
0.34 | 0.16 | 0.14 | > 50 | CC(Nc1nc2nc3ccccc3nc2c(=O)[nH]1)c1ccccc1 (configuration not stated) | 9.7 | 14.1 | > 50 | 14.4 | 45.8 | 22.1 | 4 | 5.1 | 63.4 | 71.2 | 32 | 10.5 | 7.9 | fold change (FC) (MCF7 [31]): >2; fold change (FC) (MCF7 [32]): 13
